ChEMBL document CHEMBL1156877, “Discovery of 6-benzyloxyquinolines as c-Met selective kinase inhibitors” (Bioorg Med Chem Lett, 2010)

Tests used:
[1] = system: HUVEC; test: Inhibition of VEGF-induced proliferation of HUVEC after 96 hrs by WST8 assay; details: Homo sapiens
[2] = molecular target: Leukocyte tyrosine kinase receptor (Homo sapiens, UniProt P29376); test: Inhibition of recombinant LTK by TR-FRET assay
In short: (§1)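 Recombinant tyrosine kinase incubated with test compound and substrate peptide/ATP for 90 min at 30 °C; enzyme amount, ATP level, substrate and cation vary by kinase. Reaction stopped, then TR-FRET reagent with europium-labelled anti-phospho-substrate antibody added for 5 min at room temperature; substrate phosphorylation read as time-resolved fluorescence.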

[3] = molecular target: T1, Tyrosine-protein kinase receptor UFO (Homo sapiens, UniProt P30530); test: Inhibition of recombinant AXL by TR-FRET assay; in short: as §1
T1 sequence (P30530 whole entry): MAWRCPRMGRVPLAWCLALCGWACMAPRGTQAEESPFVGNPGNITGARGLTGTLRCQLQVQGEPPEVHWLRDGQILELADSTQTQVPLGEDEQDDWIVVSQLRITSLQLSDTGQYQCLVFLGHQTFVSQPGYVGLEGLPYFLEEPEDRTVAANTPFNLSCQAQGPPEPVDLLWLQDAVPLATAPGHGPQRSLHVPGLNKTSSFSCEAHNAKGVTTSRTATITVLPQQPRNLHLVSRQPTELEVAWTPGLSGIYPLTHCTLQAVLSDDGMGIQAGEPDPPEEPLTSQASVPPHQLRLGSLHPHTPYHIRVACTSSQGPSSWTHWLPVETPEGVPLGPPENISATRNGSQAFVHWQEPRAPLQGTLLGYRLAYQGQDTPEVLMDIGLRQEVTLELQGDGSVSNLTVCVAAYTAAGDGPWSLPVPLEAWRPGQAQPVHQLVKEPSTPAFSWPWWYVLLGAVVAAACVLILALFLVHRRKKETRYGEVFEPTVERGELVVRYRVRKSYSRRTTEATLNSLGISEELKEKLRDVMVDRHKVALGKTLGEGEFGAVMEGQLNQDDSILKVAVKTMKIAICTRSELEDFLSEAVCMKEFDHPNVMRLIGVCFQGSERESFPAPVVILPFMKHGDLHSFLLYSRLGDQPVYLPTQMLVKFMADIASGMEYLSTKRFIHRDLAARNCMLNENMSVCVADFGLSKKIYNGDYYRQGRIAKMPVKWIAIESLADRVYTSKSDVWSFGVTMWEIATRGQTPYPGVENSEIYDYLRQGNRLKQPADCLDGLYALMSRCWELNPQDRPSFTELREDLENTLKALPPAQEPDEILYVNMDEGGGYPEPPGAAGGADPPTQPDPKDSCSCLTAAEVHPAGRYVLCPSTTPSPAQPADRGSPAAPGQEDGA

[4] = system: WiDr; test: Cytotoxicity against human WiDr cells after 96 hrs by WST8 assay
[5] = molecular target: Mast/stem cell growth factor receptor Kit (Homo sapiens, UniProt P10721); test: Inhibition of recombinant Kit by TR-FRET assay; in short: as §1
[6] = system: HCT-116; test: Cytotoxicity against human HCT116 cells after 96 hrs by WST8 assay; details: HCT-116, 96 h
[7] = molecular target: T2, Protein kinase C beta type (Homo sapiens, UniProt P05771); test: Inhibition of recombinant PKCbeta2 by IMAP assay
T2 sequence (P05771 whole entry): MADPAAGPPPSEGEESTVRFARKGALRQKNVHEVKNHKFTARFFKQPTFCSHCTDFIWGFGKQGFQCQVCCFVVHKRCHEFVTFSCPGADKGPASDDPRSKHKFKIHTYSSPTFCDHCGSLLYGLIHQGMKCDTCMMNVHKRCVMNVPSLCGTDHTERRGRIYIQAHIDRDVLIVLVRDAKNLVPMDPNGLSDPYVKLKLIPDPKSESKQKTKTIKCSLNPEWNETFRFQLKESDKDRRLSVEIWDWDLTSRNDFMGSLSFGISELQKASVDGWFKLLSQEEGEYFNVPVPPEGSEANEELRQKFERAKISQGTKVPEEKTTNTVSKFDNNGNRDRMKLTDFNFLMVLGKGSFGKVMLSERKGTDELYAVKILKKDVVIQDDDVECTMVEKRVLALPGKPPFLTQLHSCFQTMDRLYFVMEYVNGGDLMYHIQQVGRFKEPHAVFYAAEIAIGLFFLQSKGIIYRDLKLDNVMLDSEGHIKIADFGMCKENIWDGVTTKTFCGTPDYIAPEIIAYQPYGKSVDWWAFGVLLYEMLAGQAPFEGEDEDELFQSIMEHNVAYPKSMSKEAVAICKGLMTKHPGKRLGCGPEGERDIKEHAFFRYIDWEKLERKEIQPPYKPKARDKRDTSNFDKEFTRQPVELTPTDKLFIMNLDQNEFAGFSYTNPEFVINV
In short: (§2)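 Recombinant enzyme mixed with test compound and substrate peptide/ATP solution, incubated 90 min at 30 °C; enzyme quantity, ATP, substrate and cation set per kinase. IMAP reagent then added for 5 min at room temperature, and peptide phosphorylation quantified by fluorescence polarization.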

[8] = system: PC-3; test: Cytotoxicity against human PC3 cells after 96 hrs by WST8 assay; details: PC-3, 96 h
[9] = system: HUVEC; test: Inhibition of ECGS-induced proliferation of HUVEC after 96 hrs by WST8 assay; details: Homo sapiens
[10] = system: MDA-MB-231; test: Cytotoxicity against human MDA-MB-231 cells after 96 hrs by WST8 assay; details: MDA-MB-231, 96 h
[11] = system: MCF7; test: Cytotoxicity against human MCF7 cells after 96 hrs by WST8 assay; details: MCF7, 96 h
[12] = Inhibition of recombinant PKA by IMAP assay; in short: as §2
[13] = system: ASPC1; test: Cytotoxicity against human AsPC1 cells after 96 hrs by WST8 assay; details: ASPC1, 96 h
[14] = system: CWR22R; test: Cytotoxicity against human 22Rv1 cells after 96 hrs by WST8 assay; details: 22Rv1, 96 h
[15] = molecular target: Insulin-like growth factor 1 receptor (Homo sapiens, UniProt P08069); test: Inhibition of recombinant IGF1R by TR-FRET assay; in short: as §1
[16] = molecular target: RAC-alpha serine/threonine-protein kinase (Homo sapiens, UniProt P31749); test: Inhibition of recombinant AKT1 by IMAP assay; in short: as §2
Sequence of RAC-alpha serine/threonine-protein kinase (P31749 whole entry): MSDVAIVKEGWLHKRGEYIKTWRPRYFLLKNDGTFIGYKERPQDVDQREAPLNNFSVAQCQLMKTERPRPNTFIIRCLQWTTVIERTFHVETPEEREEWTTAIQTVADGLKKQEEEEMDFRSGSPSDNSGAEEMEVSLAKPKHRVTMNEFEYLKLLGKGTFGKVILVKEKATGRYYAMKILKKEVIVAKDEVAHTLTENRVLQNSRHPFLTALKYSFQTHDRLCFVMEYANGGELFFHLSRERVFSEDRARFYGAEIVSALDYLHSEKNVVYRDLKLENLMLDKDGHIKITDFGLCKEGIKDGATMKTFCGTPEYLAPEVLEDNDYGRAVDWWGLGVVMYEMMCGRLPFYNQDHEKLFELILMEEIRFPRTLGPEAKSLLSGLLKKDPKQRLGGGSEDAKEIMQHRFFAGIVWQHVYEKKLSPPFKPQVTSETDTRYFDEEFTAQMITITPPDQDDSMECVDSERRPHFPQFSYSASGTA

[17] = molecular target: Macrophage-stimulating protein receptor (Homo sapiens, UniProt Q04912); test: Inhibition of recombinant RON by TR-FRET assay; in short: as §1
Sequence of Macrophage-stimulating protein receptor (Q04912 25-304 limits assumed): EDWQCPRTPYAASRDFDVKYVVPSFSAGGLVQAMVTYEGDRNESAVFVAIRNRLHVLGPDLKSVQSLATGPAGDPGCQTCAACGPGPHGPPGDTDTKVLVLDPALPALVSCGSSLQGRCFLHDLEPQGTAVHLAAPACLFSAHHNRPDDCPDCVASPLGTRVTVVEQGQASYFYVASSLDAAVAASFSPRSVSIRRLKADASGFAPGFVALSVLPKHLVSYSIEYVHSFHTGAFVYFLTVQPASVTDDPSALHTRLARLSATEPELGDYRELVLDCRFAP
Sequence of Macrophage-stimulating protein receptor (Q04912 310-1400 limits assumed): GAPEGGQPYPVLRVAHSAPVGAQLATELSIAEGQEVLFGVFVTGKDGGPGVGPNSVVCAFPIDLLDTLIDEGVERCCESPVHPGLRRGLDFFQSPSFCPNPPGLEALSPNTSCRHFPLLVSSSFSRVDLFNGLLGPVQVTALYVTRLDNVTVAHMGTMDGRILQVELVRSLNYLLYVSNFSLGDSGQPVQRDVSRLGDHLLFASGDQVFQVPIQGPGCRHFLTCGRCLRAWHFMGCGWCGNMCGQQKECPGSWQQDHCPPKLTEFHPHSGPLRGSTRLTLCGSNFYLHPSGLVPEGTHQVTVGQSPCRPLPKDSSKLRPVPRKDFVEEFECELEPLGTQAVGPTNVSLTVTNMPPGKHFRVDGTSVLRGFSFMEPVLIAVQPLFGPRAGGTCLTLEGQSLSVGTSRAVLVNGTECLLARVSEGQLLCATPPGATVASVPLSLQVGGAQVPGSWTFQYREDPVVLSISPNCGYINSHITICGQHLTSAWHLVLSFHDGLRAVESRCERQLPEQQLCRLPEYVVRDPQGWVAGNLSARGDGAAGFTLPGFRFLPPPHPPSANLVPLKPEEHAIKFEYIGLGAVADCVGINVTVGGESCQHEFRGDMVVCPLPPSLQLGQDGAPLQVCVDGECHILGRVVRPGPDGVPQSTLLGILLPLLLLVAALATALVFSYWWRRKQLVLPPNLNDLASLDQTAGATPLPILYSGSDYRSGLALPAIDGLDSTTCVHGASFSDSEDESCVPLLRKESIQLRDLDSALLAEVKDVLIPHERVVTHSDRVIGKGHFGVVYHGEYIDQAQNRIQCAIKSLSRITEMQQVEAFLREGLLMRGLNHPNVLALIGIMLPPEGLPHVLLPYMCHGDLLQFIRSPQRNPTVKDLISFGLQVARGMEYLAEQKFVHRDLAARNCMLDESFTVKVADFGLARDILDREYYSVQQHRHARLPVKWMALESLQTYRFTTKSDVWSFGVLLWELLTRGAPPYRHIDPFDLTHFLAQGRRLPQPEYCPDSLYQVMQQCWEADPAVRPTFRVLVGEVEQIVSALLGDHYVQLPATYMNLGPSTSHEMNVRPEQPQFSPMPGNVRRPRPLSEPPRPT

[18] = molecular target: Cyclin-dependent kinase 1 (Homo sapiens, UniProt P06493); test: Inhibition of recombinant CDK1 by IMAP assay; in short: as §2
Sequence of Cyclin-dependent kinase 1 (P06493 whole entry): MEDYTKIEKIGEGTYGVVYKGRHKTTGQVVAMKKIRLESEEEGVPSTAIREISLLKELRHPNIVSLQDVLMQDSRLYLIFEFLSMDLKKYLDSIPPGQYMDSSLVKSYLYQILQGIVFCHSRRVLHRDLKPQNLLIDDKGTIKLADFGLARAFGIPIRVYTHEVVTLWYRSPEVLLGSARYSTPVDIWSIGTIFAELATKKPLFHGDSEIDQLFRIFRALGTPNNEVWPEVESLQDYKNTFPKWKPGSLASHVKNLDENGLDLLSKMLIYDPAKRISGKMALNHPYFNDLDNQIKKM

[19] = molecular target: Hepatocyte growth factor receptor (Homo sapiens, UniProt P08581); test: Inhibition of recombinant c-Met by TR-FRET assay
Sequence of Hepatocyte growth factor receptor (P08581 whole entry): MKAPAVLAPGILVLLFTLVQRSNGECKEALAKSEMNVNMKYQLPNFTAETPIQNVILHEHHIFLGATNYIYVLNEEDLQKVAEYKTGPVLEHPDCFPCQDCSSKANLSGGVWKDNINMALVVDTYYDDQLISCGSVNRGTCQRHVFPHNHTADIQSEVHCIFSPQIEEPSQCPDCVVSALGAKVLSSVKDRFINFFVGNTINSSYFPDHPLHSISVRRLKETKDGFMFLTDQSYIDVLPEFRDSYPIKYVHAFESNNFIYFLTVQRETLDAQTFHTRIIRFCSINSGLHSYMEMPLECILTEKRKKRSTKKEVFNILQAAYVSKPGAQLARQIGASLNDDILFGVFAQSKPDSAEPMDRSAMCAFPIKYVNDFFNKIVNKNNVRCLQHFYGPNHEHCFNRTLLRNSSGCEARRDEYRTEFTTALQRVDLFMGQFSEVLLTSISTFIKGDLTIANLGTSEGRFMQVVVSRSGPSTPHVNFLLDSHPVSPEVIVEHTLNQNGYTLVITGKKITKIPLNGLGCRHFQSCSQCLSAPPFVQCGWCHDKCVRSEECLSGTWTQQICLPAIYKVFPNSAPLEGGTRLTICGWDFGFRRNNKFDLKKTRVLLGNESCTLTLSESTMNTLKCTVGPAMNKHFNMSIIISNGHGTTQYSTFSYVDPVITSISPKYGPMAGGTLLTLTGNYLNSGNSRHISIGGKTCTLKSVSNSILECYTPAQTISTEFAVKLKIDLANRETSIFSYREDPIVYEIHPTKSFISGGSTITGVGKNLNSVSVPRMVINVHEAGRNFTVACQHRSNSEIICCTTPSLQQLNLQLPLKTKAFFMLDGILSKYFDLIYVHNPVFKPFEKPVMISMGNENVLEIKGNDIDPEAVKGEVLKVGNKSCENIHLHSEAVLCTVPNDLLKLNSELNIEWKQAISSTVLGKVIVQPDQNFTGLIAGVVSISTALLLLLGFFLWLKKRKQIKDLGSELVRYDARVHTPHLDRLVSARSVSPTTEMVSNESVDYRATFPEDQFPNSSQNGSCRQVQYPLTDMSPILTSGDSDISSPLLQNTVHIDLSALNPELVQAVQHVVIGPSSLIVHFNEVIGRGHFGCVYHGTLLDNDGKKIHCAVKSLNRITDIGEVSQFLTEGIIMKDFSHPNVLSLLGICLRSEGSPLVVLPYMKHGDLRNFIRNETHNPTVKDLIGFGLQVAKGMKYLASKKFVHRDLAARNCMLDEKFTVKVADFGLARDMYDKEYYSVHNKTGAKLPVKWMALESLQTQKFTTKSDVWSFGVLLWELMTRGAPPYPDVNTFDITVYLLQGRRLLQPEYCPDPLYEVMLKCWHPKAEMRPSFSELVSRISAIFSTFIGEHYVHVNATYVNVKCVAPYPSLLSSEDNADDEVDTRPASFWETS

[20] = molecular target: Protein kinase C alpha type (Homo sapiens, UniProt P17252); test: Inhibition of recombinant PKCalpha by IMAP assay; in short: as §2
[21] = molecular target: T2, Protein kinase C beta type; test: Inhibition of recombinant PKCbeta1 by IMAP assay; in short: as §2
[22] = system: COLO 205; test: Cytotoxicity against human COLO205 cells after 96 hrs by WST8 assay; details: COLO 205, 96 h
[23] = molecular target: Ephrin type-A receptor 2 (Homo sapiens, UniProt P29317); test: Inhibition of recombinant EphA2 by TR-FRET assay; in short: as §1

Which results are given for `C[C@@H](Oc1ccc2ncc(C3CC3C(N)=O)cc2c1)c1c(Cl)ccc(F)c1Cl` (stereo partly drawn)?
IC50 [1]: 6.7 µM; IC50 [2]: 10 µM; IC50 [3]: 0.43 µM; IC50 [4]: > 1 µM; IC50 [5]: 41 µM; IC50 [6]: > 1 µM; IC50 [7]: > 50 µM; IC50 [8]: > 1 µM; IC50 [9]: 9.9 µM; IC50 [10]: > 1 µM; IC50 [11]: > 1 µM; IC50 [12]: > 50 µM; IC50 [13]: > 1 µM; IC50 [14]: > 1 µM; IC50 [15]: 27 µM; IC50 [16]: > 50 µM; IC50 [17]: 0.23 µM; IC50 [18]: > 50 µM; IC50 [19]: 0.0093 µM; IC50 [20]: > 50 µM; IC50 [21]: > 50 µM; IC50 [22]: > 1 µM; IC50 [23]: 5.2 µM
